The source of these data is ChEMBL document CHEMBL4513216, “Probing the Open Global Health Chemical Diversity Library for Multistage-Active Starting Points for Next-Generation Antimalarials” (ACS Infect Dis, 2020).

This data set can be described thus: Toxicity liver stage against HepG2, at 10uM. On the set-up: test concentration 10 uM, cell line HepG2-A16-CD81EGFP. Conditions: human, HepG2-A16-CD81EGFP cells; read-out: INHIBITION
The data set is classed as cell-based. Put shortly:
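Uninfected HepG2-A16-CD81EGFP cells, 3 × 10^3 per well, 1536-well, plated on prespotted compound at 10 μM final, parasite-free screening media added to match infected plates; puromycin 10 μM positive, DMSO 0.5% negative; run in parallel with 48 h PbLuc assay at 37 °C, 5% CO2; viability by CellTiter-Glo luminescence, normalized to controls.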
On to `O=C(c1cc(Cl)c2c(c1)OCCCO2)N(CC1CCOC1)C1CC1` (stereo not given), for which the cytotoxicity at 10 µM is -4.09%.

In the case of `CCc1nc(CN2CCN(c3ncnc4cc(F)ccc34)CC2)no1`, the cytotoxicity at 10 µM came to 41.5%.

Take `CN(Cc1ccc(F)c2cccnc12)C1CCS(=O)(=O)C1` (stereo not given): the cytotoxicity at 10 µM stood at 5.93%.

Consider `CC(C)S(=O)(=O)C(C)C(=O)NCc1ccccc1OCc1ccccc1` (stereo not given), for which the cytotoxicity at 10 µM came to 18.8%.

Take `CNc1ncc(CN(C)C(=O)c2ccc(C3CCCO3)s2)cn1` (stereo not given): the cytotoxicity at 10 µM was found to be 10.2%.

As for `CCc1cnc(N)nc1NCCn1cc(Cl)cn1`, the cytotoxicity at 10 µM amounted to 1.5%.

Regarding `CNC(=O)CN1CCOCC2(C1)CN(C(=O)C(C)C)CCO2` (stereo not given), the cytotoxicity at 10 µM is -0.182%.

Consider `CC(C)OCCN(C)CC(c1cccs1)N1CCOCC1` (stereo not given), for which the cytotoxicity at 10 µM was -4.34%.

As to `CC(C)c1noc(C(C)N2CCN(Cc3noc(C4CC4)n3)CC2)n1` (stereo not given), the cytotoxicity at 10 µM came out at 3.01%.

On to `CC(C)C(C)(O)CNc1cccc(F)c1C#N` (stereo not given), for which the cytotoxicity at 10 µM was -8.87%.

Regarding `COc1ccc2nc(C3CC3)cc(C(=O)NCc3noc(C)n3)c2c1`, the cytotoxicity at 10 µM is 11.8%.

Regarding `O=C1CC2(CCN(Cc3ccccn3)C2)CN1c1cncnc1` (stereo not given), the cytotoxicity at 10 µM was 2.26%.

In the case of `Cc1nc(Cn2cc(C#N)c(=O)c3ccccc32)no1`, the cytotoxicity at 10 µM worked out at 9.95%.

For `c1ccc(-c2nc3c(c(NCCn4cccc4)n2)CCNCC3)nc1`, the cytotoxicity at 10 µM was -51.9%.

Turning to `CC(C)c1nc(C2CCCN2C(=O)CCn2cncn2)no1` (stereo not given), the cytotoxicity at 10 µM was -2.38%.

Turning to `Cc1nc(C)n(C2CCCN(C(=O)c3cncnc3C)C2)n1` (stereo not given), the cytotoxicity at 10 µM was -2.48%.

For `O=C(c1ccco1)N1C[C@H]2CCCN(CC3CCOCC3)[C@H]2C1`, the cytotoxicity at 10 µM was -0.285%.

With `Cc1nccn1C1CCCN(C(=O)C2=NN(C)C(=O)CC2)C1` (stereo not given), the cytotoxicity at 10 µM is -7.49%.

Regarding `NC(=O)Cn1cc(NC(=O)N2CCN(c3ccccc3)CC2)cn1`, the cytotoxicity at 10 µM was -8.45%.

As for `C[C@H]1C(=O)NC[C@H]2CN(Cc3ccccc3)C[C@H]21`, the cytotoxicity at 10 µM stood at 1.47%.

In the case of `O=C(CN1CCCC(O)C1)NC(=O)NCc1cccs1` (stereo not given), the cytotoxicity at 10 µM is 0.795%.

As to `CC(C)C(C)n1nccc1NC(=O)Cn1cnc2ccccc21` (stereo not given), the cytotoxicity at 10 µM was determined as 10.8%.

Turning to `COc1cccc(CCN2C[C@H]3CCNCC[C@H]3S2(=O)=O)c1`, the cytotoxicity at 10 µM is -8.35%.

On to `Cn1cc(CCNC(=O)NC2CCS(=O)(=O)C2)cn1` (stereo not given), for which the cytotoxicity at 10 µM is -12.9%.

`Cc1cccc(NC(=O)c2csc(NCC(C)C)n2)n1`: the cytotoxicity at 10 µM is -3.33%.

For `CCCN(C(=O)CCS(=O)(=O)Cc1ccccc1)c1cccc(C)c1`, the cytotoxicity at 10 µM is -2.67%.

With `CCOC(=O)N1CCC(NC(=O)c2cccc(C3CCCNC3)c2)CC1` (stereo not given), the cytotoxicity at 10 µM amounted to 1.34%.

As for `CC(OCC(F)(F)F)C(=O)NCCN(C)C` (stereo not given), the cytotoxicity at 10 µM was -3.17%.

For `CC(C)Cc1noc(CN2CCCN(C(=O)c3ccccc3Cl)CC2)n1`, the cytotoxicity at 10 µM was -5.95%.

Regarding `CCOCCCNC(=O)CN(c1cc(C)cc(C)c1)S(C)(=O)=O`, the cytotoxicity at 10 µM was 4.48%.

With `Cc1cccc2nc(C(=O)N3CCCC[C@]4(C)NC(=O)CCC[C@H]34)cn12`, the cytotoxicity at 10 µM is -1.85%.

`COCCc1noc(CN2CCCC2Cn2nc(C)nc2C)n1` (stereo not given): the cytotoxicity at 10 µM is -1.39%.

Regarding `Cc1nc(CNCC2CCCN2c2cccnn2)no1` (stereo not given), the cytotoxicity at 10 µM was -1.59%.

In the case of `O[C@@]1(CNCC2(Cn3ccnc3)CC2)CCCN2CCCC[C@@H]21`, the cytotoxicity at 10 µM came out at 5.09%.

For `Cc1ccsc1CN(C)c1cc(N2CCCC2CO)ncn1` (stereo not given), the cytotoxicity at 10 µM was found to be 11.7%.

In the case of `Cc1ccccc1OCCCNC(=O)C1(C)CC(=O)N2C=CC=CC2=N1` (stereo not given), the cytotoxicity at 10 µM was -4.96%.

For `CS(=O)(=O)NC[C@]12COC[C@H]1CN(C(=O)c1ncccn1)C2`, the cytotoxicity at 10 µM turned out to be 4.9%.

For the compound `CC(=O)N1CCN(c2nc(C(F)(F)F)nc3sc(C)c(C)c23)CC1`, the cytotoxicity at 10 µM is -4.33%.

Consider `OC[C@@H]1[C@H]2CN(c3ccccn3)CCN2C[C@H]1c1ccccc1`, for which the cytotoxicity at 10 µM was -8.43%.

Regarding `O=C1CC[C@H]2[C@H](CCN2S(=O)(=O)C2CC2)N1CCN1CCCC1`, the cytotoxicity at 10 µM was -88.9%.

With `Cc1cnn(CC2CN(CC(=O)NCc3ccc(C)s3)CCO2)c1` (stereo not given), the cytotoxicity at 10 µM is 0.742%.

Consider `O=C(c1ccccc1F)N1C[C@H]2CCC[C@@]2(COCc2ccncc2)C1`, for which the cytotoxicity at 10 µM is 7.4%.

`Cc1nc[nH]c1-c1nnc(SCC(=O)O)n1-c1ccccc1C(F)(F)F`: the cytotoxicity at 10 µM is 0.0448%.

As for `CCN(CC)C(=O)Cn1ccc2cc(NC(=O)COC)ccc21`, the cytotoxicity at 10 µM is -7.89%.

Consider `Cc1cnn(CC2CN(CC(=O)N(C)Cc3ccsc3)CCO2)c1` (stereo not given), for which the cytotoxicity at 10 µM was -10.6%.

As to `CCc1cc(NCCc2cccnc2)n2nc(C)c(C)c2n1`, the cytotoxicity at 10 µM came out at 2.12%.

Take `CC(=O)N1CCc2ccc(S(=O)(=O)N3CCCCC3C)cc21` (stereo not given): the cytotoxicity at 10 µM was -10.3%.

As to `Cc1nc(OCC(=O)N2CCCC2)cc(-n2cccn2)n1`, the cytotoxicity at 10 µM worked out at 3.99%.

For `O=C(c1ccnnc1)N1CCC2(CC1)CCN(C(=O)c1cccnc1)C2`, the cytotoxicity at 10 µM is -97.8%.

Turning to `O=C(c1cn(-c2ccccc2Cl)nn1)N1CCN(CCO)CC1`, the cytotoxicity at 10 µM was -2.88%.

On to `CN(Cc1ccc2nonc2c1)C(=O)c1ccc(C2CCCO2)s1` (stereo not given), for which the cytotoxicity at 10 µM turned out to be 12.1%.

Take `O=C(NCCn1cc(Cl)cn1)C1CCN(C(=O)C2CC2)CC1`: the cytotoxicity at 10 µM was -50.5%.

As for `C[C@H]1CN(C)C[C@@]12COCCN(C(=O)Cc1ccccc1)C2`, the cytotoxicity at 10 µM is 3.65%.

Turning to `COCCSc1ccc(C(C)NC(=O)Nc2cn[nH]c2)cc1` (stereo not given), the cytotoxicity at 10 µM worked out at 8.88%.

On to `Cc1ccc(N2CCC3(CCCN3Cc3ccn(C)n3)CC2)nn1`, for which the cytotoxicity at 10 µM was found to be 11.6%.

Take `Cc1cc(C(=O)NCc2ccc(N3CCCC(C(N)=O)C3)cc2)no1` (stereo not given): the cytotoxicity at 10 µM is -3.37%.

On to `Cc1nc(CNC(=O)c2ccc3c(c2)nc(N2CCOCC2)n3C)cs1`, for which the cytotoxicity at 10 µM is -1.76%.

For `CN(C)CCOCC1CN(C(=O)c2ccsc2)Cc2ccnn2C1` (stereo not given), the cytotoxicity at 10 µM is -0.0653%.

Take `CC(C)N[C@@H]1CO[C@H](CNC(=O)c2ccccc2)[C@H]1O`: the cytotoxicity at 10 µM was -5.73%.

As to `CC(C)(CNC(=O)c1ccc(Cl)o1)NC(=O)OC(C)(C)C`, the cytotoxicity at 10 µM is -2.25%.

As to `CC(=O)NCCC(=O)Nc1sccc1C(=O)C(C)(C)C`, the cytotoxicity at 10 µM is -46.3%.

`Cc1ccc(C2CN(CCS(C)(=O)=O)CCO2)c(C)c1` (stereo not given): the cytotoxicity at 10 µM turned out to be 3.03%.

Regarding `CC(SCCS(C)(=O)=O)c1nc(Cc2ccccc2)no1` (stereo not given), the cytotoxicity at 10 µM worked out at 2.25%.

In the case of `COCCOCC(=O)N1CCC(O)(c2ccc3nc(C)ccc3c2)CC1`, the cytotoxicity at 10 µM was -1.01%.

As for `CN(Cc1nc(-c2ccccc2)no1)Cc1cnc(N2CCOCC2)s1`, the cytotoxicity at 10 µM is -1.48%.

In the case of `CCc1noc(-c2cccc(NC(=O)C(C)(C)C)c2)n1`, the cytotoxicity at 10 µM was -4.15%.

In the case of `CSc1ccccc1C(=O)NCCC(O)c1ccco1` (stereo not given), the cytotoxicity at 10 µM is -9.95%.

For the compound `CC(C)CCC1=NC2(CCN(C(=O)CN3CCCC3=O)CC2)C(=O)N1`, the cytotoxicity at 10 µM is -3.07%.

Turning to `CCS(=O)(=O)N1CCC(c2nnc(CN3CCCCCC3)n2C)CC1`, the cytotoxicity at 10 µM was -8.01%.

Take `Cc1nn(CC(=O)Nc2cccc(F)c2)c(N)c1C#N`: the cytotoxicity at 10 µM was determined as 17.9%.

As for `COCC1CCN(C(=O)c2cc(O)nc(CC(C)C)c2)CC1`, the cytotoxicity at 10 µM is -2.7%.

Consider `CC(C)C(C(=O)N1CCC2(CC1)CN(C)C(=O)O2)c1ccccc1` (stereo not given), for which the cytotoxicity at 10 µM is -53.6%.

With `CN(C)c1ncc(CN2CCC(c3nnsc3S(C)(=O)=O)CC2)cn1`, the cytotoxicity at 10 µM came to 4.12%.

With `O=C(NC1CC1)c1cnc(-c2noc3cc(N4CCCCC4)ccc23)s1`, the cytotoxicity at 10 µM was 46%.

Consider `CC(C)CN1CCC(C(=O)Nc2cc(C(F)(F)F)c[nH]c2=O)CC1`, for which the cytotoxicity at 10 µM is -11.3%.

For the compound `Fc1ccc(C2(CNCC(F)F)CCOC2)cc1` (stereo not given), the cytotoxicity at 10 µM was -152%.

Regarding `O=C(NCc1cncc2c1CCN(C1CCOCC1)C2)c1ccno1`, the cytotoxicity at 10 µM was -2.67%.

For `COc1ccc(-c2ccnc3c2C(=O)CCC3)cc1`, the cytotoxicity at 10 µM stood at 6.09%.

In the case of `CCn1c(CNC(=O)Nc2nc(C)c(C)o2)nc2ccccc21`, the cytotoxicity at 10 µM is -5.3%.

In the case of `COc1cc(N2CC[C@@H]3O[C@@H](c4ccnc(C)n4)C[C@H]3C2)ncn1`, the cytotoxicity at 10 µM amounted to 23.1%.

For `Cc1nc2n(n1)CC(NCc1cc(Cl)c3c(c1)OCCCO3)CC2` (stereo not given), the cytotoxicity at 10 µM is -4.15%.

For the compound `COc1ccccc1OCc1cc(C(=O)N2CC(O)C2)n[nH]1`, the cytotoxicity at 10 µM was -1.02%.

In the case of `CN(C)CCNC(=O)c1ccc(OC2CCN(C3CCC3)CC2)c(Cl)c1`, the cytotoxicity at 10 µM was -5.89%.

For the compound `O=C(CN1CCCC1Cn1cncn1)NCCOc1cccc(F)c1` (stereo not given), the cytotoxicity at 10 µM was -3.24%.

Turning to `Cc1ccccc1-c1cc(C(=O)N2CCn3c(C)nnc3C2)[nH]n1`, the cytotoxicity at 10 µM was -5.82%.

As to `CNC(=O)C1CCN(Cc2nc(-c3ccc(SC)cc3)oc2C)C1` (stereo not given), the cytotoxicity at 10 µM is -0.465%.

Take `O=C(Cc1ccccc1)N1CCn2cc(Cn3cncn3)nc2C1`: the cytotoxicity at 10 µM is -137%.

Turning to `CO[C@H]1CCN(S(=O)(=O)c2cccnc2)[C@@H]2CN(CC3CC3)C[C@H]12`, the cytotoxicity at 10 µM was -73.5%.

Turning to `CCOCCN1CCC=C(C2c3nc[nH]c3CCN2C(C)=O)C1` (stereo not given), the cytotoxicity at 10 µM is -3.67%.

Regarding `CCOc1nnc(CN(CC)CC(=O)NC(C)C)s1`, the cytotoxicity at 10 µM came out at 3.88%.

Regarding `N#Cc1ccc(C(=O)N2CC[C@H]3[C@H]2CCN3CC2CC2)cc1`, the cytotoxicity at 10 µM is -9.87%.

Turning to `CC(C(=O)NCc1ccc(N2CCNC(=O)C2)cc1)c1cccs1` (stereo not given), the cytotoxicity at 10 µM is -4.43%.

With `Cc1csc(N2CCN(C(=O)CCn3cncn3)CC2)n1`, the cytotoxicity at 10 µM was -5.97%.

In the case of `CCC(CNC(=O)c1nc(=O)[nH][nH]1)Oc1cccc(F)c1` (stereo not given), the cytotoxicity at 10 µM was -6.76%.

`c1cnc(N2CCCC3(CCN(CC4CCC4)C3)C2)nc1` (stereo not given): the cytotoxicity at 10 µM is -82.8%.
